Data taken from ChEMBL document CHEMBL2062417, “Biotinylated quercetin as an intrinsic photoaffinity proteomics probe for the identification of quercetin target proteins” (Bioorg Med Chem, 2011).
Active and inactive are the calls of the source. The rule behind the calls is not given here.

How the values were obtained:
[1] = biological target: Casein kinase II subunit alpha (Homo sapiens) (UniProt P68400); experiment: Binding affinity to CK2alpha at 150 uM followed by UV irradiation for 30 mins with Wood's glass filtered medium pressure mercury arc light by SDS-PAGE based pull down assay
In short: (§1)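 CK2 (17.5–70 nM) was mixed with 150 μM BioQ in 400 μL 10 mM PBS pH 7.2 with protease inhibitors, with or without 10 mM MgCl2 and 2 μM ATP. Samples were irradiated 30 min on ice (320–400 nm, peak 365 nm) or left unirradiated. Capture was on streptavidin agarose for 1 h, with washes in lysis buffer or 2% SDS Tris buffer, then boiling, SDS-PAGE and silver staining.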

Homo sapiens = organism: Homo sapiens; experiment: Binding affinity to CK2 at 150 uM followed by UV irradiation for 30 mins with Wood's glass filtered medium pressure mercury arc light by silver staining based pull down assay; in short: as §1
Jurkat [2] = experiment: Binding affinity to quercetin binding protein in human Jurkat cells at 150 uM followed by UV irradiation for 30 mins with Wood's glass filtered medium pressure mercury arc light after cell lysis measured after denaturing wash by Western blotting based pull down assay in presence of heat shock
In short: (§2)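 Streptavidin pull-downs from heat-shocked, BioQ-treated (150 μM), UV-irradiated Jurkat cells received a 2% SDS wash. Proteins were transferred from SDS gels to nitrocellulose and blocked overnight in 3% BSA at 4 °C. Blots were probed 1 h with HRP-conjugated anti-biotin antibody and developed with 4-chloro-1-naphthol/0.01% H2O2, with no-UV and no-probe controls.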

Jurkat [3] = experiment: Binding affinity to quercetin binding protein in human Jurkat cells at 150 uM followed by UV irradiation for 30 mins with Wood's glass filtered medium pressure mercury arc light before cell lysis measured after denaturing wash by Western blotting based pull down assay in presence of heat shock; in short: as §2
[4] = biological target: Heat shock protein HSP 90-alpha (Homo sapiens) (UniProt P07900); experiment: Binding affinity to HSP90AA1 in human Jurkat cells at 150 uM followed by UV irradiation for 30 mins with Wood's glass filtered medium pressure mercury arc light after cell lysis measured after denaturing wash by SDS-PAGE based pull down assay
In short: (§3)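 Jurkat cells were grown in RPMI with 10% FBS (about 15×10^6 cells) and treated 2 h with 150 μM BioQ in 3% aqueous DMSO. They were heat-shocked at 43 °C for 30 min, recovered 1 h at 37 °C, and UV-irradiated (320–400 nm, peak 365 nm, 30 min, 4 °C) before or after sonication lysis. Streptavidin-agarose capture ran 1 h. Beads were washed ≥3× with lysis buffer or 2% SDS Tris pH 7.4, boiled, run on 12% SDS-PAGE and silver-stained.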

[5] = biological target: T1, Splicing factor 3B subunit 3 (Homo sapiens) (UniProt Q15393); experiment: Binding affinity to SF3B3 in human Jurkat cells at 150 uM followed by UV irradiation for 30 mins with Wood's glass filtered medium pressure mercury arc light prior to cell lysis measured after denaturing wash by SDS-PAGE based pull down assay; in short: as §3
T1 sequence (whole entry): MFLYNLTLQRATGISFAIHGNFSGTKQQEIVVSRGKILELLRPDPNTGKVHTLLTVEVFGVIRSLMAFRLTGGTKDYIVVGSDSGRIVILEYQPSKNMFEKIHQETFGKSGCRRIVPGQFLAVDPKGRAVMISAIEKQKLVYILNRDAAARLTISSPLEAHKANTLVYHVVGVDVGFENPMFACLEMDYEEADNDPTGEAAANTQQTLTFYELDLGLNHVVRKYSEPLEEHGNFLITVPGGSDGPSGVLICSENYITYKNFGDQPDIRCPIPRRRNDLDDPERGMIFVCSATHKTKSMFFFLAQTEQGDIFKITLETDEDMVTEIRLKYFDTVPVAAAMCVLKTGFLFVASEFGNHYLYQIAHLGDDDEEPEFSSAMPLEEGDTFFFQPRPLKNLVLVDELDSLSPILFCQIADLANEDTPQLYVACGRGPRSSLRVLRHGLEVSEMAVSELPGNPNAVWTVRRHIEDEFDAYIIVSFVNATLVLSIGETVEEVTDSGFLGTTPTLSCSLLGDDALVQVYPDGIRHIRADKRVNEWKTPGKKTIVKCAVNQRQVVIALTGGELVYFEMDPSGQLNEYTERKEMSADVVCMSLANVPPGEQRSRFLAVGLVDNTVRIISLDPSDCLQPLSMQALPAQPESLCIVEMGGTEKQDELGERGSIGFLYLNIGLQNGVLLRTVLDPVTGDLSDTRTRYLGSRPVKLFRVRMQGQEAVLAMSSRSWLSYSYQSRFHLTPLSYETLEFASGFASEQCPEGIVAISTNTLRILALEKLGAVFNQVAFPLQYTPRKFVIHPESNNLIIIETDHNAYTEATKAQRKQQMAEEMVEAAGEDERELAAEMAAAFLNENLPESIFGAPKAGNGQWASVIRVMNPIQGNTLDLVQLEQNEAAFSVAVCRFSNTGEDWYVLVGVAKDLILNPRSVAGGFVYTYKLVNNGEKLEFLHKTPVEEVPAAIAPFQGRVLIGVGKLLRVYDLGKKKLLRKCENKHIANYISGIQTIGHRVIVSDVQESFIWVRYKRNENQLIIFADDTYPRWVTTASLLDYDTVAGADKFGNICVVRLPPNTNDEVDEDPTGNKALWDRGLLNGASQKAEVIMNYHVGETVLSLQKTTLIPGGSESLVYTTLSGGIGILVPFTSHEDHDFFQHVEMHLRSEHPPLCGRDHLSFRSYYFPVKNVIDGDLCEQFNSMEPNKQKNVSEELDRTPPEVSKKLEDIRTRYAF

[6] = biological target: ATP synthase F(1) complex subunit alpha, mitochondrial (Homo sapiens) (UniProt P25705); experiment: Binding affinity to ATP5A1 in human Jurkat cells at 150 uM followed by UV irradiation for 30 mins with Wood's glass filtered medium pressure mercury arc light prior to cell lysis measured after denaturing wash by SDS-PAGE based pull down assay; in short: as §3
[7] = biological target: T1, Splicing factor 3B subunit 3 (Homo sapiens); experiment: Binding affinity to SF3B3 in human Jurkat cells at 150 uM followed by UV irradiation for 30 mins with Wood's glass filtered medium pressure mercury arc light prior to cell lysis measured after denaturing wash by LC-MS/MS based pull down assay
In short: (§4)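 Silver-stained bands from cells irradiated before lysis were excised, destained, reduced with 10 mM DTT, alkylated with 50 mM iodoacetamide and digested with trypsin overnight. Peptides were extracted in 1% TFA/50% acetonitrile. Nano-C18 LC used a 2–50% acetonitrile gradient with 0.1% formic acid over 50 min at 260 nL/min, followed by MS/MS identification.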

[8] = biological target: ATP synthase F(1) complex subunit beta, mitochondrial (Homo sapiens) (UniProt P06576); experiment: Binding affinity to ATP5B in human Jurkat cells at 150 uM followed by UV irradiation for 30 mins with Wood's glass filtered medium pressure mercury arc light prior to cell lysis measured after denaturing wash by LC-MS/MS based pull down assay; in short: as §4
[9] = biological target: Eukaryotic translation initiation factor 3 subunit F (Homo sapiens) (UniProt O00303); experiment: Binding affinity to EIF3F in human Jurkat cells at 150 uM followed by UV irradiation for 30 mins with Wood's glass filtered medium pressure mercury arc light prior to cell lysis measured after denaturing wash by LC-MS/MS based pull down assay; in short: as §4
Eukaryotic translation initiation factor 3 subunit F (Homo sapiens), sequence (O00303 whole entry): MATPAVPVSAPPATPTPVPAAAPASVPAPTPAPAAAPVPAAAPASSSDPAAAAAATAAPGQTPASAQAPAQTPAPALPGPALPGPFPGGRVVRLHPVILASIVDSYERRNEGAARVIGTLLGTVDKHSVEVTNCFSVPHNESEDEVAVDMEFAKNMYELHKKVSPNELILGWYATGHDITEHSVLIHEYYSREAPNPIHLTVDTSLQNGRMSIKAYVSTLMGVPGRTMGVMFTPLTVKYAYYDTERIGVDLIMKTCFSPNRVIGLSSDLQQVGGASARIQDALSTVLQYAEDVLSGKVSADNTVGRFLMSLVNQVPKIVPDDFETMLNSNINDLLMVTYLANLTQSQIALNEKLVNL

ATP synthase F(1) complex subunit alpha, mitochondrial (Homo sapiens), sequence (P25705 whole entry, one chain of several): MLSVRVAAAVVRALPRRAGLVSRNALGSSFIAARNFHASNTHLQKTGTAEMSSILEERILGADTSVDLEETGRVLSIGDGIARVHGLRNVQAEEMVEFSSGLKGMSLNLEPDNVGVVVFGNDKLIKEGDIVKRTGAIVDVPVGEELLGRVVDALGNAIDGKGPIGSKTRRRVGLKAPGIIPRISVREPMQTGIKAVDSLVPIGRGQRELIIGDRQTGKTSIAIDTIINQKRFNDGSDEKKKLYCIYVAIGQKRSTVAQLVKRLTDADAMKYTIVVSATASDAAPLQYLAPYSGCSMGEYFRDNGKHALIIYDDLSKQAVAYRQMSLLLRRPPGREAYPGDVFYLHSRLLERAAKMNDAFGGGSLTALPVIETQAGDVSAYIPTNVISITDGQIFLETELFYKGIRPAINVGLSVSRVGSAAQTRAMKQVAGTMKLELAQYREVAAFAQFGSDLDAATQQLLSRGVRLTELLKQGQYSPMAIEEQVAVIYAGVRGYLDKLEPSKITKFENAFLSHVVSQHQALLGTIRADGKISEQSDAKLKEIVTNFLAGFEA
Casein kinase II subunit alpha (Homo sapiens), sequence (P68400 whole entry, looked up): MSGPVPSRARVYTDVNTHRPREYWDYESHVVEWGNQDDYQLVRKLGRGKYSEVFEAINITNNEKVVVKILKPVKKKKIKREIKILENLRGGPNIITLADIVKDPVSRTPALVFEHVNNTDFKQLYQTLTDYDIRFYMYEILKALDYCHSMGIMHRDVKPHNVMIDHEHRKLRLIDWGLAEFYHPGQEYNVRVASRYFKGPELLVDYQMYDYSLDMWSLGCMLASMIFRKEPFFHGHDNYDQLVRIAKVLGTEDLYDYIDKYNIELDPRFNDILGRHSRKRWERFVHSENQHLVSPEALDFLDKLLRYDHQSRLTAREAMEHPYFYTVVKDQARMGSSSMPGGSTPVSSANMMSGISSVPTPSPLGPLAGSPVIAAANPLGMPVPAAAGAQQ
ATP synthase F(1) complex subunit beta, mitochondrial (Homo sapiens), sequence (P06576 whole entry, one chain of several): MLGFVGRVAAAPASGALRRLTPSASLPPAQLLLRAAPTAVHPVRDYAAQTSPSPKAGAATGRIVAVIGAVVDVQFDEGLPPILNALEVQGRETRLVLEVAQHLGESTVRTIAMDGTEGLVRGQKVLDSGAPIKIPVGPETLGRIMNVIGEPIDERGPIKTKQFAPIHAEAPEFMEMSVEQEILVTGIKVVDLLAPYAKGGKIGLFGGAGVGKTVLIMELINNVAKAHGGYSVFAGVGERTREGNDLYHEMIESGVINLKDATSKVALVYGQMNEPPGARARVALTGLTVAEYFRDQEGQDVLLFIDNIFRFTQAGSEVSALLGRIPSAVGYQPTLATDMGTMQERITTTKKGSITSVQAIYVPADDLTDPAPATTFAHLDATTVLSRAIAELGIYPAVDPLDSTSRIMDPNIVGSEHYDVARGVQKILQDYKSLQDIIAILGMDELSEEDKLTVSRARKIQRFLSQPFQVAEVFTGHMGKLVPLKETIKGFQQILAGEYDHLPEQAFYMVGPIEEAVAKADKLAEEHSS

O=C(CCCC[C@@H]1SC[C@@H]2NC(=O)N[C@@H]21)NCCOCCOCCNC(=O)COc1cc(O)c2c(=O)c(O)c(-c3ccc(O)c(O)c3)oc2c1
Activity [1]: Active | Activity (Homo sapiens): inactive | Activity (Jurkat [2]): Active | Activity (Jurkat [3]): Active | Activity [4]: Active | Activity [5]: Active | Activity [6]: Active | Activity [7]: Active | Activity [8]: Active | Activity [9]: Active
